Results published in ChEMBL document CHEMBL5380839, “Design and Pharmacological Characterization of α4β1 Integrin Cyclopeptide Agonists: Computational Investigation of Ligand Determinants for Agonism versus Antagonism” (J Med Chem, 2023).
Each block holds one molecule with its values, some of them ahead of it. Starred links: 1 amine or outer side, 2 acyl side, 3 side chain; linkers in the order of their positions; H or OH if unused. Positions of bridges follow the written chain, without caps; N, C: chain ends. Non-standard residues stand in square brackets, D forms with d. Residues, ends and D or L forms follow the SMILES beside them. Groups on a side chain read outwards from the residue. *: point of attachment. dPhe(4-NH2) = Nc1ccc(C[C@@H](N)C(=O)O)cc1; Phe(4-NH2) = Nc1ccc(C[C@H](N)C(=O)O)cc1; X1 = O=C(Cc1ccc(N[*:1])cc1)[*:2]; NH(2-Me-phenyl) = Cc1ccccc1N*; Phg = N[C@H](C(=O)O)c1ccccc1; d(β3hA) = C[C@@H](N)CC(=O)O; CO = O=C([*:1])[*:2]; NHPr = CCCN*

Columns and labels:
[1] = target: T1, Integrin alpha-M/beta-2 (Homo sapiens, UniProt P05107+P11215); assay: Agonist activity at alphaMbeta2 integrin receptor in human HL-60 cells assessed as inhibition of fibrinogen-induced cell adhesion pre-incubated for 30 mins followed by 30 mins incubation in fibrinogen coated wells by fluorescence plate reader assay; format: cell-based
T1 sequence (P05107 23-769 limits assumed, other chains not shown): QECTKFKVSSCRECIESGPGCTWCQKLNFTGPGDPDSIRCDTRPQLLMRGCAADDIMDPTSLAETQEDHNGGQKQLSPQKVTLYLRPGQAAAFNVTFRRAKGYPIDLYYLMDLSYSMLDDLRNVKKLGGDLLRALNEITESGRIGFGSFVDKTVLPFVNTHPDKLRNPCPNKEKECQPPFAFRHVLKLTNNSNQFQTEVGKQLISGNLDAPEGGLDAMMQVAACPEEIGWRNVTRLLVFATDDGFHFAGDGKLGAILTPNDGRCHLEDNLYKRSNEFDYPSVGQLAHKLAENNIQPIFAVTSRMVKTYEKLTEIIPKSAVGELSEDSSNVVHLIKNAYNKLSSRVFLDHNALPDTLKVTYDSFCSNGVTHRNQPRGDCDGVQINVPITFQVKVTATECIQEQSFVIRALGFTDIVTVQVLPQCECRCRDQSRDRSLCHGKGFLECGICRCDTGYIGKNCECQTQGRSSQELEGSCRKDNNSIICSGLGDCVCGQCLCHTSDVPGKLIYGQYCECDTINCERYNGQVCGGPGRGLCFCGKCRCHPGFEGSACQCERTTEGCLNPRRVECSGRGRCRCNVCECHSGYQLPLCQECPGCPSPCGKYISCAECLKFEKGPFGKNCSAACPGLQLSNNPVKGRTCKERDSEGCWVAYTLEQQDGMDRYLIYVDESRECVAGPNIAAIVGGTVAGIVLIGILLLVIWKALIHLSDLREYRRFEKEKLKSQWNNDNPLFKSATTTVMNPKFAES

[2] = target: T2, Integrin alpha4/beta7 complex (Homo sapiens, UniProt P26010+P48169); assay: Agonist activity at alpha4beta7 integrin receptor in human RPMI-8866 cells assessed as inhibition of mucosal vascular add-ressin cell adhesion molecule 1-induced cell adhesion pre-incubated for 30 mins followed by 30 mins incubation in mucosal vascular add-ressin cell adhesion molecule 1 coated wells by fluorescence plate reader assay; format: cell-based
T2 sequence (P48169 whole entry): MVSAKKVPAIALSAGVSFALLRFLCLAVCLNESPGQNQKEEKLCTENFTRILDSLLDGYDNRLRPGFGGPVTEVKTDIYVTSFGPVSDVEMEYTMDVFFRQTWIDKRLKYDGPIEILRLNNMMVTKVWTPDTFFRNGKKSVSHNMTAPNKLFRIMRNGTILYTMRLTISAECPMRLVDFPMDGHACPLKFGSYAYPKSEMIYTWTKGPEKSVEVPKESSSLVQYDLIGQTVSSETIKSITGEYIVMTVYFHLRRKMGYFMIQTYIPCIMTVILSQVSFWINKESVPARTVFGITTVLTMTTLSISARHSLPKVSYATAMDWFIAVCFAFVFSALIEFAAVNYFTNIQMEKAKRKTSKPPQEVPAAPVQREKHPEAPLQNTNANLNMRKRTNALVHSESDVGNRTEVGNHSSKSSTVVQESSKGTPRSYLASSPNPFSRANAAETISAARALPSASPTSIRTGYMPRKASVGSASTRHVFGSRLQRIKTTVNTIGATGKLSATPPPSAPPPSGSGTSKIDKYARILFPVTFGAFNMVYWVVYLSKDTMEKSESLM
T2 sequence (P26010 whole entry): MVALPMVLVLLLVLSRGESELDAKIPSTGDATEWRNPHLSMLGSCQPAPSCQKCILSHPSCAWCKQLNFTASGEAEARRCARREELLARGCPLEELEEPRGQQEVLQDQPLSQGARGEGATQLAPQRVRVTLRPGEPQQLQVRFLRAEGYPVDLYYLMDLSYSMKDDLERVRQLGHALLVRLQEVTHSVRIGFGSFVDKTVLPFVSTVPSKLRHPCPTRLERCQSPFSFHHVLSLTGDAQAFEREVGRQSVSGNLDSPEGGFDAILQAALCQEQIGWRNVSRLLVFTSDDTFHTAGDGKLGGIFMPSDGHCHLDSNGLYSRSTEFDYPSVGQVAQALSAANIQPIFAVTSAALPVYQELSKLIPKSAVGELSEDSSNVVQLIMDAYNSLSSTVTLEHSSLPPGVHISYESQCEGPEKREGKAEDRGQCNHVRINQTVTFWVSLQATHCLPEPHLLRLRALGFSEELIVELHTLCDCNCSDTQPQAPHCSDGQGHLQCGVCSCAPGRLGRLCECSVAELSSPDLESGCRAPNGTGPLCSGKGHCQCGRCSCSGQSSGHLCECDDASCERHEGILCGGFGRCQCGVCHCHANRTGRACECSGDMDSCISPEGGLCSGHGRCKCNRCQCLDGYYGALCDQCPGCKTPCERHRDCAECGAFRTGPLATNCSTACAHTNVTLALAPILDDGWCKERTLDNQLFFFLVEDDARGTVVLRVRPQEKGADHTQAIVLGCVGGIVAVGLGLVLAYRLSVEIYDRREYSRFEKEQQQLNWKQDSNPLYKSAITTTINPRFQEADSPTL

[3] = target: T3, Integrin alpha-4/beta-1 (Homo sapiens, UniProt P05556+P13612); assay: Binding affinity to alpha4beta1 integrin receptor (unknown origin) preincubated for 30 mins followed by 30 mins incubation in vascular cell adhesion molecule 1-induced cell adhesion coated wells by fluorescence based assay; format: protein-complex assay
T3 sequence (P05556 whole entry): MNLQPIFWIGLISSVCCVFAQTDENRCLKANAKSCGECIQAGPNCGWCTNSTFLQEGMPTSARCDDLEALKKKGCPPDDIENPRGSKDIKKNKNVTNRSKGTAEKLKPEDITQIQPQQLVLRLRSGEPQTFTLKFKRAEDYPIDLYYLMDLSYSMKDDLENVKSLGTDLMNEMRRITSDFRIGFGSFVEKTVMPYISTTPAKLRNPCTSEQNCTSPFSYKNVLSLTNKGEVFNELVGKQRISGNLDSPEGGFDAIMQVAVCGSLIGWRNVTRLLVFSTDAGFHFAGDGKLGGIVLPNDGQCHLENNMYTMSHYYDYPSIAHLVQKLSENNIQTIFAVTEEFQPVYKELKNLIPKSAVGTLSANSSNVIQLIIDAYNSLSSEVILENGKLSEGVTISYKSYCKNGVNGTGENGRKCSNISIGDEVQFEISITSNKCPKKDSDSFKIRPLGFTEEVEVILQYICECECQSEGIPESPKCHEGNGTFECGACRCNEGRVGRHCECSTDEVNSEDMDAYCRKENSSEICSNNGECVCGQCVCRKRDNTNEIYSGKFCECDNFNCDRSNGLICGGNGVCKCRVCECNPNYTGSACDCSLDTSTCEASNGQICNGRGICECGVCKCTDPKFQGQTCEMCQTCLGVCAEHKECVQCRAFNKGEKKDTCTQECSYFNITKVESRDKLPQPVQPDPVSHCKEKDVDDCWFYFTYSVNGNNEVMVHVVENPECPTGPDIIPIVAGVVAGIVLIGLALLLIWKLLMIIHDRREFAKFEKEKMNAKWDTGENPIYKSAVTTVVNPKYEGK
T3 sequence (P13612 whole entry): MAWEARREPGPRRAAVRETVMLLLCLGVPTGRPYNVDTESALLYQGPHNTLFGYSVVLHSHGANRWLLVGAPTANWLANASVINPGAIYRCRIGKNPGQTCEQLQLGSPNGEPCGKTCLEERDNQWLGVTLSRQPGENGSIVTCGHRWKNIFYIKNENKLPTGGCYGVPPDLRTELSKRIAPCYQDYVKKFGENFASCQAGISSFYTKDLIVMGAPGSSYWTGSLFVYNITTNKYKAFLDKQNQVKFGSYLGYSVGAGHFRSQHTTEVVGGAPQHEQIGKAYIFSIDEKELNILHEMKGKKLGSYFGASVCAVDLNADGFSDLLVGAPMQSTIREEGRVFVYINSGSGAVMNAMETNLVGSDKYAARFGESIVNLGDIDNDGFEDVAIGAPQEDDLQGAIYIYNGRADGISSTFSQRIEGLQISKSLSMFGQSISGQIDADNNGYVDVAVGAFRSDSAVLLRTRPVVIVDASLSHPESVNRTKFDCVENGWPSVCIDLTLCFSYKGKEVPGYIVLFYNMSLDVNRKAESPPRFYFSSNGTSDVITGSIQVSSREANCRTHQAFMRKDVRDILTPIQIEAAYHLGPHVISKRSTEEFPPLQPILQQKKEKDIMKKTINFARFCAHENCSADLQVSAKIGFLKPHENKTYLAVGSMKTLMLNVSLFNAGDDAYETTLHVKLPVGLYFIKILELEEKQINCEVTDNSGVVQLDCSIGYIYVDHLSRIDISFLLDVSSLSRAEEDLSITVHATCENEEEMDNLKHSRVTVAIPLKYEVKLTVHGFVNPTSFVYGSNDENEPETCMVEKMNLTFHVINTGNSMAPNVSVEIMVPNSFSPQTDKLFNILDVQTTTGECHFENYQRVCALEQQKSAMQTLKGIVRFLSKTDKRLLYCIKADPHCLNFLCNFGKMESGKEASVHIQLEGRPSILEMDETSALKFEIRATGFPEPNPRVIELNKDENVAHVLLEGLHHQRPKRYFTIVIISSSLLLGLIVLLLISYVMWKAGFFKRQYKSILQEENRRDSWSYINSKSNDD

[4] = target: Integrin alpha-5/beta-1 (Homo sapiens, UniProt P05556+P08648); assay: Binding affinity to alpha5beta1 integrin receptor (unknown origin) preincubated for 30 mins followed by 30 mins incubation in fibronectin coated wells by fluorescence based assay; format: protein-complex assay
[5] = target: T2, Integrin alpha4/beta7 complex; assay: Binding affinity to alpha4beta7 integrin receptor (unknown origin) preincubated for 30 mins followed by 30 mins incubation in mucosal vascular add-ressin cell adhesion molecule 1 coated wells by fluorescence based assay; format: protein-complex assay
[6] = target: T1, Integrin alpha-M/beta-2; assay: Binding affinity to alphaMbeta2 integrin receptor (unknown origin) preincubated for 30 mins followed by 30 mins incubation in fibrinogen coated wells by fluorescence based assay; format: protein-complex assay
[7] = target: T3, Integrin alpha-4/beta-1; assay: Agonist activity at alpha4beta1 integrin receptor in human Jurkat E6.1 cells assessed as inhibition of fibronectin-induced cell adhesion pre-incubated for 30 mins followed by 30 mins incubation in fibronectin coated wells by fluorescence plate reader assay; format: cell-based
[8] = target: T3, Integrin alpha-4/beta-1; assay: Binding affinity to alpha4beta1 integrin receptor (unknown origin) preincubated for 30 mins followed by 30 mins incubation in fibronectin coated wells by fluorescence based assay; format: protein-complex assay
[9] = Stability in mouse serum assessed as parent compound remaining incubated upto 3 hrs by RP HPLC analysis; format: ADME, cell-free; settings: read-out: Stability
Method in brief: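 Peptide stock (10 mM in Tris buffer pH 7.4) diluted 1:20 into mouse serum and held at 37 °C. […] Remaining peptide in the supernatant measured by RP HPLC. Triplicate, repeated three times.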

Compound: Cc1ccccc1NC(=O)N1C(=O)CC1CC(=O)NCC(=O)O (centres undefined)
EC50 [1]: > 5 µM
EC50 [2]: > 5 µM

Compound: Cc1ccccc1NC(=O)N1C(=O)CC1CC(=O)O (centres undefined)
EC50 [1]: > 5 µM
EC50 [2]: > 5 µM

Compound: Cc1ccccc1NC(=O)Nc1ccc(C[C@@H]2NC(=O)C[C@@H](C(=O)O)NC(=O)[C@H](C(C)C)NC(=O)[C@H](C)NC(=O)[C@H](Cc3ccccc3)NC2=O)cc1 ([Phe(4-NH2)]([CO-NH(2-Me-phenyl)])FAVD-OH; lactam N-5)
IC50 [3]: 0.899 µM
IC50 [4]: > 5 µM
IC50 [5]: > 5 µM
IC50 [6]: > 5 µM
EC50 [7]: 1.06 µM
IC50 [8]: 0.976 µM

Compound: Cc1ccccc1NC(=O)Nc1ccc(C[C@@H]2NC(=O)C[C@@H](C(=O)O)NC(=O)[C@H](C(C)C)NC(=O)[C@H](CC(=O)O)NC(=O)[C@H](CC(C)C)NC2=O)cc1 ([Phe(4-NH2)]([CO-NH(2-Me-phenyl)])LDVD-OH; lactam N-5)
remaining at 3 h [9]: > 85%

Compound: Cc1ccccc1NC(=O)Nc1ccc(CC(=O)N[C@@H](CC(C)C)C(=O)N[C@@H](CC(=O)O)C(=O)N[C@H](C(=O)N2CCC[C@H]2C(=O)O)C(C)C)cc1 ({NH(2-Me-phenyl)-CO}-[X1]LDVP-OH)
IC50 [5]: > 1 µM
IC50 [6]: > 1 µM

Other lines, results leading:

EC50 [7]: > 5 µM
Compound: Cc1ccccc1NC(=O)Nc1ccc(C[C@@H]2NC(=O)C[C@@H](C(=O)O)NC(=O)[C@H](C(C)C)NC(=O)[C@H](CC(=O)O)NC(=O)[C@H](Cc3ccccc3)NC2=O)cc1 ([Phe(4-NH2)]([CO-NH(2-Me-phenyl)])FDVD-OH; lactam N-5)

EC50 [7]: > 5 µM
Compound: CCCNC(=O)[C@@H]1CC(=O)N[C@@H](Cc2ccc(NC(=O)Nc3ccccc3C)cc2)C(=O)N[C@@H](CC(C)C)C(=O)N[C@@H](CC(=O)O)C(=O)N[C@@H](C(C)C)C(=O)N1 ([Phe(4-NH2)]([CO-NH(2-Me-phenyl)])LDVD-NHPr; lactam N-5)

remaining at 3 h [9]: > 85%
Compound: Cc1ccccc1NC(=O)Nc1ccc(C[C@H]2NC(=O)C[C@@H](C(=O)O)NC(=O)[C@H](C(C)C)NC(=O)[C@H](CC(=O)O)NC(=O)[C@H](CC(C)C)NC2=O)cc1 ([dPhe(4-NH2)]([CO-NH(2-Me-phenyl)])LDVD-OH; lactam N-5)

EC50 [7]: > 5 µM
Compound: Cc1ccccc1NC(=O)Nc1ccc(C[C@H]2NC(=O)C[C@@H](C(=O)O)NC(=O)[C@H](c3ccccc3)NC(=O)[C@H](CC(=O)O)NC(=O)[C@H](CC(C)C)NC2=O)cc1 ([dPhe(4-NH2)]([CO-NH(2-Me-phenyl)])LD[Phg]D-OH; lactam N-5)

EC50 [7]: > 5 µM
Compound: Cc1ccccc1NC(=O)Nc1ccc(C[C@H]2NC(=O)C[C@@H](C)NC(=O)[C@H](C(C)C)NC(=O)[C@H](CC(=O)O)NC(=O)[C@H](CC(C)C)NC2=O)cc1 (cyclo(DV[d(β3hA)][dPhe(4-NH2)]([CO-NH(2-Me-phenyl)])L))

EC50 [7]: > 5 µM
Compound: Cc1ccccc1NC(=O)Nc1ccc(C[C@@H]2NC(=O)C[C@@H](C)NC(=O)[C@H](C(C)C)NC(=O)[C@H](CC(=O)O)NC(=O)[C@H](CC(C)C)NC2=O)cc1 (cyclo([Phe(4-NH2)]([CO-NH(2-Me-phenyl)])LDV[d(β3hA)]))
